Shown are actives, neighbours in structure and some others; about 3.2% of the full set was active somewhere.
DENV2 CPE rescue: inhibitors of DENV2 cytopathic effect, primary screen, cell-based, plate reader, single concentration. CPE inhibition, % at 9.99 µM. AID 651640, 2012. DENV2-infected cells, cytopathic effect rescue. 1.7% of 350,000 active; in the data active means CPE inhibition above about 20%, passing the limit was not always enough; inconclusive means no clear call, values can overlap the other calls; tested in BHK-21 cells
S100A4 inh HTS: inhibitors of S100A4-myosin IIA peptide binding, primary screen, biochemical, fluorescence polarization, TAMRA-MyoIIA peptide; Protein S100-A4 (Homo sapiens), P26447; inhibition, % at 10.7 µM; 0.14% of 360,000 active; AID 652163, 2013;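 active means mean inhibition of at least 70% across replicates, with every replicate also reaching that level; inconclusive means mean inhibition reaches 70% but some replicates fall short; inactive means mean inhibition below 70%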
Target sequence (P26447 whole entry, looked up): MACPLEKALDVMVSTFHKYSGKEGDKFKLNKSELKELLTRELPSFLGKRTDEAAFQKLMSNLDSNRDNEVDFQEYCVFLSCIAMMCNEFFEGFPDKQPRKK
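assay system = human S100A4 monomer with TAMRA-labelled myosin IIA peptide | also added = labelled myosin peptide probe, 5 nM | incubation = 5 min between mix addition and reading | control set = DMSO and TFP controls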
PfHsp90 yeast 2: growth inhibition of PfHsp90-expressing yeast, primary screen, antimalarial PfHsp90 inhibitor project, S. cerevisiae, BacTiter-Glo luminescence, single point, set 2; BacTiter-Glo ATP, 48 h; yeast lacking PDR1 and PDR3 efflux regulators; inhibition, % at 9.4 µM; 0.32% of 310,000 active; AID 504621, 2011;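 active means every replicate shows inhibition above about 80%, whatever the replicate mean, limit read from the data; inconclusive means mean inhibition reaches the set limit but some replicate falls short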
rRNA inh HTS: reduced GFP signal of wild-type E. coli, primary screen, bacterial rRNA inhibitor project, GFP/RFP fluorescence, OD600, single point; E. coli WT GFP vs humanized-ribosome RFP mutants, 24 h; active compounds read low; DMSO median 0, no signal -100; GFP signal change (wild-type ribosome), % (test concentration not listed); 1.6% of 350,000 active; AID 720706, 2013;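 active means significant combined selectivity score with lowered wild-type GFP, culture density cut under 30%, mutant RFP and density less affected; inactive means any of these conditions unmet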
AF4-AF9 inh: inhibitors of AF4 peptide binding to AF9, primary screen, biochemical, AlphaScreen, biotin-AF4 peptide, FLAG-AF9, single point. inhibition, % at 10 µM. 0.47% of 350,000 active. Protein AF-9 (Homo sapiens), P42568;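 active means every replicate reaching a set inhibition limit, whatever the replicate mean, cut at about 25% in these data; inconclusive means mean inhibition reaches that limit but some replicates miss it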
Cneo AK release: Cryptococcus neoformans cell lysis inducers, primary screen, AK release luminescence, single concentration | C. neoformans lysis, adenylate kinase release luminescence, 4 h; normalised: neutral wells 0, clomiphene wells 100 | lysis activity, % at 15 µM | 0.2% of 360,000 active | AID 651654, 2012;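 active means mean lysis activity across replicates of at least 80%, whatever share of replicates individually reach that level; inactive means mean lysis activity below 80%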
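read-out = cell lysis signal | test system = log-phase Cryptococcus neoformans yeast cells | input = cells at 5 × 10^6 per mL | medium = fresh YPD growth medium | signal = luminescent adenylate kinase detection reagent | timing = 4 h at 37 °C static, read 1 h later | dosing = single dose | controls = Clomiphene as positive lysis control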
AlphaScreen intf: AlphaScreen signal interference counter-screen, dose response, artefact control, biochemical, cherry-picked samples, luminescence; AC50, µM (titrated, usually from 12 µM); shares compounds with AF4-AF9 inh; AID 720494, 2013; 45% of 530 active; cut-off not given, nearly all actives have AC50 up to about 14 µM
Large screens that a line does not name were inactive (follow-up assays come after a bar, where shown).

COCC(=O)N(C)C[C@@H]1Oc2cc(-c3cccnc3)ccc2S(=O)(=O)N([C@H](C)CO)C[C@@H]1C	none (no result: PfHsp90 yeast 2)
Oc1c(C(c2ccccc2Cl)N2CCCC2)ccc2cccnc12 (stereo not drawn)	PfHsp90 yeast 2 119, AF4-AF9 inh 91 (no result: Cneo AK release) | AlphaScreen intf 2.1µM
C[C@H]1CCCCO[C@H](CN(C)Cc2ccc(Cl)c(Cl)c2)[C@@H](C)CN([C@@H](C)CO)C(=O)c2cc(N(C)C)ccc2O1	AF4-AF9 inh 63 (no result: PfHsp90 yeast 2, rRNA inh HTS) | AlphaScreen intf 13µM
COc1ccc2c3c([nH]c2c1)[C@H](CO)N(C)CC31CN(C(=O)NC(C)C)C1	none (no result: PfHsp90 yeast 2, Cneo AK release)
C[C@@H]1CN([C@H](C)CO)C(=O)c2cc(NC(=O)CCC(F)(F)F)ccc2O[C@@H]1CN(C)C(=O)Nc1cccc2ccccc12	none (no result: PfHsp90 yeast 2)
Cc1ccc(S(=O)(=O)N(C)C[C@@H]2OCCCC[C@@H](C)Oc3ccc(NS(=O)(=O)c4cccs4)cc3C(=O)N([C@@H](C)CO)C[C@@H]2C)cc1	none (no result: PfHsp90 yeast 2)
CC1C/C(=C/c2cccs2)C(=O)/C(=C/c2cccs2)C1 (stereo not drawn)	AF4-AF9 inh inconclusive (no result: Cneo AK release) | AlphaScreen intf inactive
O=C(NCCOc1ccccc1)C1CCN(C(=O)Nc2ccccc2)CC1	none (no result: PfHsp90 yeast 2)
O=C(NC1=NCCS1)c1sc2cc(Cl)cc(Cl)c2c1Cl	none (no result: DENV2 CPE rescue, S100A4 inh HTS, rRNA inh HTS, AF4-AF9 inh)
COc1cccc(C2(c3cccc(OC)c3)CC2C(=O)Nc2ccccc2Cl)c1 (stereo not drawn)	none
O=[N+]([O-])c1ccc(N=Nc2c(Cl)cc(O)cc2Cl)cc1	PfHsp90 yeast 2 131.2, AF4-AF9 inh 51.6 | AlphaScreen intf 14.1µM
C[C@H](CO)N1C[C@H](C)[C@H](CN(C)C(=O)Cc2ccccc2)Oc2ncc(C3=CCCCC3)cc2C1=O	none (no result: PfHsp90 yeast 2, Cneo AK release)
O=C(CNCc1cccs1)Nc1ccc(N2CCCCCC2)cc1	AF4-AF9 inh 42 (no result: Cneo AK release) | AlphaScreen intf 13µM
CCCOc1ccc(C(=O)NCC(c2cccs2)N(C)C)cc1OC (stereo not drawn)	none (no result: DENV2 CPE rescue, S100A4 inh HTS, rRNA inh HTS, AF4-AF9 inh, Cneo AK release)
CC(C)N1C(=O)/C(=C\c2nc3ccccc3c(=O)[nH]2)c2ccccc21	PfHsp90 yeast 2 98, AF4-AF9 inh 26 | AlphaScreen intf inactive
COc1ccccc1C(=O)Nc1cccc(NC(C)=O)c1	none (no result: DENV2 CPE rescue, S100A4 inh HTS, PfHsp90 yeast 2, rRNA inh HTS, AF4-AF9 inh)
C#CCOCCOCCOCCNc1nc(N2CCN(C(=O)[C@H](CCCN=C(N)N)n3cc(C(N)[C@@H](C)CC)nn3)CC2)nc(N2CCN(C(=O)[C@H](CCCCN)n3cc([C@@H](N)[C@H](C)CC)nn3)CC2)n1 (stereo partly drawn)	AF4-AF9 inh 46 | AlphaScreen intf inactive
Cc1[nH]n(-c2ccccc2)c(=O)c1N=Nc1c(O)cc(S(=O)(=O)N(C)C)c2ccccc12	AF4-AF9 inh 50 | AlphaScreen intf inactive
COc1cc(N(C)C)ccc1C=c1c2ccccc2n2c1cc(-c1ccccc1)[n+]2C	S100A4 inh HTS inconclusive, PfHsp90 yeast 2 104, AF4-AF9 inh 84 (no result: Cneo AK release) | AlphaScreen intf 2.1µM
C[n+]1c(-c2ccc(C=NNC(=O)c3ccc(C(=O)NN=Cc4ccc(-c5cn6ccccc6[n+]5C)cc4)cc3)cc2)cn2ccccc21	DENV2 CPE rescue inconclusive, AF4-AF9 inh 77.9 (no result: rRNA inh HTS, Cneo AK release) | AlphaScreen intf inactive
O=C(Nc1ccccc1F)N[C@H]1CC[C@@H](CCNC(=O)C2CCC2)O[C@H]1CO	none (no result: PfHsp90 yeast 2)
O=C(NN1C(=O)/C(=C/c2ccc(O)c(O)c2)SC1=S)c1ccccc1	rRNA inh HTS -31, AF4-AF9 inh inconclusive | AlphaScreen intf inactive
C[C@@H]1CN([C@H](C)CO)C(=O)Cc2cc(NC(=O)Cn3cnnn3)ccc2O[C@@H]1CN(C)S(=O)(=O)c1cccs1	none (no result: PfHsp90 yeast 2)
O=C(O)C[C@@H]1C[C@@H]2c3cc(NC(=O)c4ccc5c(c4)OCO5)ccc3O[C@@H]2[C@@H](CO)O1	none (no result: PfHsp90 yeast 2)
CCCc1nn(-c2cc(Cl)ccc2OC)c2c1C(=O)CCC2	none

Bioassay records as filed in PubChem BioAssay.
